Source: ChEMBL document CHEMBL1147105, “In vitro and in vivo activities of PD 0305970 and PD 0326448, new bacterial gyrase/topoisomerase inhibitors with potent antibacterial activities versus multidrug-resistant gram-positive and fastidious organism groups” (2007)
Values after ≈ are worked out from the molar mass of the structure shown.

Experiments:
Enterococcus faecium = experiment: Antibacterial activity against VanA-resistant Enterococcus faecium; format: functional
Method in brief: (§1)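 Broth microdilution MIC per CLSI guidelines, incubated at 35°C. Cation-adjusted Mueller-Hinton broth for nonfastidious organisms and staphylococci. Streptococci tested in the same broth with 3% lysed horse blood. Anaerobes tested in supplemented Brucella broth inside an anaerobe chamber (5% CO2, 5% H2, 90% N2), read after 48 h. Strains were mainly recent clinical isolates with confirmed identity.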

[1] = tested on: Enterococcus casseliflavus; experiment: Antibacterial activity against Enterococcus casseliflavus; format: functional
Listeria monocytogenes = experiment: Antibacterial activity against Listeria monocytogenes; format: functional
Method in brief: (§2)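 Broth microdilution MIC following CLSI guidelines, in cation-adjusted Mueller-Hinton broth containing 3% lysed horse blood, incubated at 35°C. Clinical isolates with identity confirmed. Reported as MIC range, MIC50 and MIC90.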

Corynebacterium sp. = experiment: Antibacterial activity against Corynebacterium sp.; format: functional; method in brief: as §2
Haemophilus influenzae = experiment: Antibacterial activity against beta-lactamase positive Haemophilus influenzae; format: functional
Method in brief: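 Broth microdilution MIC following CLSI guidelines, in Haemophilus test medium at 35°C.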

Legionella pneumophila = experiment: Antibacterial activity against Legionella pneumophila; format: functional
Method in brief: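 Broth microdilution MIC per CLSI guidelines, run in buffered yeast extract α-ketoglutarate broth at 35°C and read after 48 h.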

Moraxella catarrhalis = experiment: Antibacterial activity against beta-lactamase negative Moraxella catarrhalis; format: functional
Citrobacter koseri = experiment: Antibacterial activity against Citrobacter diversus; format: functional
Method in brief: (§3)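 Broth microdilution MIC following CLSI guidelines, in cation-adjusted Mueller-Hinton broth, incubated at 35°C. Recent clinical isolates and reference strains, with identity confirmed by automated and standard microbiological methods. Results reported as MIC range, MIC50 and MIC90.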

Klebsiella oxytoca = experiment: Antibacterial activity against Klebsiella oxytoca; format: functional; method in brief: as §3
Klebsiella pneumoniae [2] = experiment: Antibacterial activity against Klebsiella pneumoniae; format: functional; method in brief: as §3
Klebsiella pneumoniae [3] = experiment: Antibacterial activity against beta-lactamase positive Klebsiella pneumoniae; format: functional
Method in brief: (§4)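 MIC by CLSI broth microdilution for nonfastidious organisms, in cation-adjusted Mueller-Hinton broth incubated at 35°C.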

Morganella morganii = experiment: Antibacterial activity against Morganella morganii; format: functional; method in brief: as §3
Proteus mirabilis = experiment: Antibacterial activity against Proteus mirabilis; format: functional; method in brief: as §3
Salmonella typhimurium = experiment: Antibacterial activity against Salmonella enterica serovar Typhimurium; format: functional, Salmonella enterica subsp. enterica serovar Typhimurium; method in brief: as §3
Shigella dysenteriae = experiment: Antibacterial activity against Shigella dysenteriae; format: functional
Serratia marcescens = experiment: Antibacterial activity against Serratia marcescens; format: functional; method in brief: as §3
Acinetobacter sp. = experiment: Antibacterial activity against Acinetobacter sp.; format: functional; method in brief: as §3
Pseudomonas aeruginosa = experiment: Antibacterial activity against Pseudomonas aeruginosa; format: functional; method in brief: as §3
Actinomyces sp. = experiment: Antibacterial activity against Actinomyces sp.; format: functional
Fusobacterium sp. = experiment: Antibacterial activity against Fusobacterium sp.; format: functional
Method in brief: (§5)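 Anaerobic broth microdilution MIC following CLSI guidelines, in supplemented Brucella broth. Run in an anaerobe chamber under 5% CO2, 5% H2 and 90% N2 at 35°C, and read after 48 h. Reported as MIC range, MIC50 and MIC90.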

[4] = tested on: Peptostreptococcus anaerobius; experiment: Antibacterial activity against Peptostreptococcus anaerobius; format: functional; method in brief: as §5
Streptococcus pyogenes = experiment: Antibacterial activity against Streptococcus pyogenes; format: functional
Method in brief: (§6)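 Broth microdilution MIC following CLSI guidelines, in cation-adjusted Mueller-Hinton broth with 3% lysed horse blood. Plates incubated at 35°C. Clinical isolates and reference strains, with identity confirmed by standard microbiological methods.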

[5] = tested on: Fusobacterium necrophorum; experiment: Antibacterial activity against Fusobacterium necrophorum; format: functional; method in brief: as §5
Clostridioides difficile = experiment: Antibacterial activity against Clostridium difficile; format: functional; method in brief: as §5
[6] = tested on: Bacteroides thetaiotaomicron; experiment: Antibacterial activity against Bacteroides thetaiotaomicron; format: functional; method in brief: as §5
Bacteroides fragilis = experiment: Antibacterial activity against Bacteroides fragilis; format: functional; method in brief: as §5
Bacteroides ovatus = experiment: Antibacterial activity against Bacteroides ovatus; format: functional; method in brief: as §5
Staphylococcus aureus [7] = experiment: Antibacterial activity against oxacillin-susceptible Staphylococcus aureus; format: functional; method in brief: as §4
Staphylococcus aureus [8] = experiment: Antibacterial activity against oxacillin-resistant Staphylococcus aureus; format: functional; method in brief: as §1
Staphylococcus aureus [9] = experiment: Antibacterial activity against vancomycin-intermediate Staphylococcus aureus; format: functional; method in brief: as §1
[10] = tested on: Staphylococcus epidermidis; experiment: Antibacterial activity against oxacillin-susceptible Staphylococcus epidermidis; format: functional; method in brief: as §4
[11] = tested on: Staphylococcus epidermidis; experiment: Antibacterial activity against oxacillin-resistant Staphylococcus epidermidis; format: functional; method in brief: as §1
[12] = tested on: Staphylococcus haemolyticus; experiment: Antibacterial activity against Staphylococcus haemolyticus; format: functional; method in brief: as §2
Alloiococcus otitis = experiment: Antibacterial activity against Alloiococcus otitidis; format: functional
Method in brief: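 MIC by broth microdilution following CLSI guidelines, in cation-adjusted Mueller-Hinton broth with 3% lysed horse blood. Incubated at 35°C and read after 48 h. Reported as MIC range, MIC50 and MIC90.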

Streptococcus agalactiae = experiment: Antibacterial activity against Streptococcus agalactiae; format: functional; method in brief: as §2
Streptococcus pneumoniae [13] = experiment: Antibacterial activity against penicillin-susceptible Streptococcus pneumoniae; format: functional; method in brief: as §1
Streptococcus pneumoniae [14] = experiment: Antibacterial activity against penicillin-intermediate resistant Streptococcus pneumoniae; format: functional; method in brief: as §1
Streptococcus pneumoniae [15] = experiment: Antibacterial activity against levofloxacin-resistant Streptococcus pneumoniae; format: functional; method in brief: as §1
Prevotella buccae = experiment: Antibacterial activity against Prevotella buccae; format: functional; settings: Segatella buccae; method in brief: as §5
Prevotella corporis = experiment: Antibacterial activity against Prevotella corporis; format: functional; method in brief: as §5
[16] = tested on: Prevotella melaninogenica; experiment: Antibacterial activity against Prevotella melaninogenica; format: functional; method in brief: as §5
Hoylesella oralis = experiment: Antibacterial activity against Prevotella oralis; format: functional; method in brief: as §5
Neisseria meningitidis = experiment: Antibacterial activity against Neisseria meningitidis; format: functional
Method in brief: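 MIC by broth microdilution in gonococcal broth, incubated at 35°C in 5% CO2. Reported as MIC range, MIC50 and MIC90.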

Streptococcus salivarius = experiment: Antibacterial activity against Streptococcus salivarius; format: functional; method in brief: as §6
Streptococcus mitis = experiment: Antibacterial activity against Streptococcus mitis; format: functional; method in brief: as §6
Salmonella enteritidis = experiment: Antibacterial activity against Salmonella enterica serovar Enteritidis; format: functional, Salmonella enterica subsp. enterica serovar Enteritidis; method in brief: as §3

COc1c(N2CCNC(C)C2)c(F)cc2c(=O)c(C(=O)O)cn(C3CC3)c12 (stereo unspecified) [GATIFLOXACIN]
MIC50 (Enterococcus faecium): 32 µg/mL (≈ 85.2 µM)
MIC90 (Enterococcus faecium): 64 µg/mL (≈ 170 µM)
MIC50 [1]: 0.5 µg/mL (≈ 1.33 µM)
MIC90 [1]: 1 µg/mL (≈ 2.66 µM)
MIC50 (Listeria monocytogenes): 0.5 µg/mL (≈ 1.33 µM)
MIC90 (Listeria monocytogenes): 1 µg/mL (≈ 2.66 µM)
MIC50 (Corynebacterium sp.): 0.25 µg/mL (≈ 0.666 µM)
MIC90 (Corynebacterium sp.): 32 µg/mL (≈ 85.2 µM)
MIC50 (Haemophilus influenzae): 0.015 µg/mL (≈ 0.04 µM)
MIC90 (Haemophilus influenzae): 0.015 µg/mL (≈ 0.04 µM)
MIC50 (Legionella pneumophila): 0.008 µg/mL (≈ 0.0213 µM)
MIC90 (Legionella pneumophila): 0.008 µg/mL (≈ 0.0213 µM)
MIC50 (Moraxella catarrhalis): 0.06 µg/mL (≈ 0.16 µM)
MIC90 (Moraxella catarrhalis): 0.06 µg/mL (≈ 0.16 µM)
MIC50 (Citrobacter koseri): 0.03 µg/mL (≈ 0.0799 µM)
MIC90 (Citrobacter koseri): 0.06 µg/mL (≈ 0.16 µM)
MIC50 (Klebsiella oxytoca): 0.03 µg/mL (≈ 0.0799 µM)
MIC90 (Klebsiella oxytoca): 1 µg/mL (≈ 2.66 µM)
MIC50 (Klebsiella pneumoniae [2]): 0.06 µg/mL (≈ 0.16 µM)
MIC90 (Klebsiella pneumoniae [2]): 0.5 µg/mL (≈ 1.33 µM)
MIC50 (Klebsiella pneumoniae [3]): 1 µg/mL (≈ 2.66 µM)
MIC90 (Klebsiella pneumoniae [3]): 16 µg/mL (≈ 42.6 µM)
MIC50 (Morganella morganii): 0.25 µg/mL (≈ 0.666 µM)
MIC90 (Morganella morganii): 32 µg/mL (≈ 85.2 µM)
MIC50 (Proteus mirabilis): 0.25 µg/mL (≈ 0.666 µM)
MIC90 (Proteus mirabilis): 4 µg/mL (≈ 10.7 µM)
MIC50 (Salmonella typhimurium): 0.03 µg/mL (≈ 0.0799 µM)
MIC90 (Salmonella typhimurium): 0.06 µg/mL (≈ 0.16 µM)
MIC50 (Shigella dysenteriae): 0.03 µg/mL (≈ 0.0799 µM)
MIC90 (Shigella dysenteriae): 0.06 µg/mL (≈ 0.16 µM)
MIC50 (Serratia marcescens): 0.25 µg/mL (≈ 0.666 µM)
MIC90 (Serratia marcescens): 4 µg/mL (≈ 10.7 µM)
MIC50 (Acinetobacter sp.): 0.03 µg/mL (≈ 0.0799 µM)
MIC90 (Acinetobacter sp.): 16 µg/mL (≈ 42.6 µM)
MIC50 (Pseudomonas aeruginosa): 1 µg/mL (≈ 2.66 µM)
MIC90 (Pseudomonas aeruginosa): 64 µg/mL (≈ 170 µM)
MIC (Actinomyces sp.): 0.125 µg/mL (≈ 0.333 µM)
MIC (Fusobacterium sp.): 0.015 µg/mL (≈ 0.04 µM)
MIC [4]: 0.06 µg/mL (≈ 0.16 µM)
MIC50 (Streptococcus pyogenes): 0.25 µg/mL (≈ 0.666 µM)
MIC90 (Streptococcus pyogenes): 0.5 µg/mL (≈ 1.33 µM)
MIC [5]: 0.015 µg/mL (≈ 0.04 µM)
MIC50 (Clostridioides difficile): 0.5 µg/mL (≈ 1.33 µM)
MIC90 (Clostridioides difficile): 0.5 µg/mL (≈ 1.33 µM)
MIC50 [6]: 4 µg/mL (≈ 10.7 µM)
MIC90 [6]: 16 µg/mL (≈ 42.6 µM)
MIC50 (Bacteroides fragilis): 1 µg/mL (≈ 2.66 µM)
MIC90 (Bacteroides fragilis): 8 µg/mL (≈ 21.3 µM)
MIC50 (Bacteroides ovatus): 4 µg/mL (≈ 10.7 µM)
MIC90 (Bacteroides ovatus): 16 µg/mL (≈ 42.6 µM)
MIC50 (Staphylococcus aureus [7]): 0.125 µg/mL (≈ 0.333 µM)
MIC90 (Staphylococcus aureus [7]): 0.125 µg/mL (≈ 0.333 µM)
MIC50 (Staphylococcus aureus [8]): 4 µg/mL (≈ 10.7 µM)
MIC90 (Staphylococcus aureus [8]): 8 µg/mL (≈ 21.3 µM)
MIC (Staphylococcus aureus [9]): 8 µg/mL (≈ 21.3 µM)
MIC [10]: 0.125 µg/mL (≈ 0.333 µM)
MIC50 [11]: 2 µg/mL (≈ 5.33 µM)
MIC90 [11]: 32 µg/mL (≈ 85.2 µM)
MIC50 [12]: 0.125 µg/mL (≈ 0.333 µM)
MIC90 [12]: 4 µg/mL (≈ 10.7 µM)
MIC50 (Alloiococcus otitis): 0.06 µg/mL (≈ 0.16 µM)
MIC90 (Alloiococcus otitis): 0.06 µg/mL (≈ 0.16 µM)
MIC50 (Streptococcus agalactiae): 0.25 µg/mL (≈ 0.666 µM)
MIC90 (Streptococcus agalactiae): 0.25 µg/mL (≈ 0.666 µM)
MIC50 (Streptococcus pneumoniae [13]): 0.25 µg/mL (≈ 0.666 µM)
MIC90 (Streptococcus pneumoniae [13]): 0.5 µg/mL (≈ 1.33 µM)
MIC50 (Streptococcus pneumoniae [14]): 0.25 µg/mL (≈ 0.666 µM)
MIC90 (Streptococcus pneumoniae [14]): 0.5 µg/mL (≈ 1.33 µM)
MIC50 (Streptococcus pneumoniae [15]): 4 µg/mL (≈ 10.7 µM)
MIC90 (Streptococcus pneumoniae [15]): 4 µg/mL (≈ 10.7 µM)
MIC50 (Prevotella buccae): 0.25 µg/mL (≈ 0.666 µM)
MIC90 (Prevotella buccae): 0.5 µg/mL (≈ 1.33 µM)
MIC50 (Prevotella corporis): 0.25 µg/mL (≈ 0.666 µM)
MIC90 (Prevotella corporis): 0.5 µg/mL (≈ 1.33 µM)
MIC50 [16]: 0.25 µg/mL (≈ 0.666 µM)
MIC90 [16]: 0.5 µg/mL (≈ 1.33 µM)
MIC50 (Hoylesella oralis): 0.25 µg/mL (≈ 0.666 µM)
MIC90 (Hoylesella oralis): 0.5 µg/mL (≈ 1.33 µM)
MIC50 (Neisseria meningitidis): 0.004 µg/mL (≈ 0.0107 µM)
MIC90 (Neisseria meningitidis): 0.008 µg/mL (≈ 0.0213 µM)
MIC50 (Streptococcus salivarius): 0.5 µg/mL (≈ 1.33 µM)
MIC90 (Streptococcus salivarius): 0.5 µg/mL (≈ 1.33 µM)
MIC50 (Streptococcus mitis): 0.5 µg/mL (≈ 1.33 µM)
MIC90 (Streptococcus mitis): 0.5 µg/mL (≈ 1.33 µM)
MIC50 (Salmonella enteritidis): 0.03 µg/mL (≈ 0.0799 µM)
MIC90 (Salmonella enteritidis): 0.06 µg/mL (≈ 0.16 µM)
